The source of these data is PMC5656813 (Arthritis & Rheumatology (Hoboken, N.j.), 2017).

The test system of series [1] is patients with RA who had had an insufficient response to MTX. Conditions: cited from earlier work.
The nature of series [2]: Studies 1 and 2, steady‐state plasma PK of filgotinib and its major metabolite. It is filed as in vivo, human. The following applies: for Tmax of major metabolite, steady state: median (range). A digest of the protocol: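 RA patients on stable methotrexate took oral test compound or placebo capsules for 4 weeks: 200 mg once daily or 100 mg twice daily (study 1), or 30, 75, 150 or 300 mg once daily (study 2). In a subset (12 and 15 patients), plasma parent and major metabolite were sampled predose and 1, 2, 3, 5 and 8 h after the morning dose, at week 2 or 4. Descriptive statistics were calculated by dose.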

The conditions of series [3]: cited from earlier work.
The test system of the next series is JAK‐1. The following applies: cited from earlier work.
Setting [4] is: after filgotinib 30 mg once daily, study 2, arithmetic mean (coefficient of variation).
Where [5] appears, read: after filgotinib 75 mg once daily, study 2, arithmetic mean.
Setting [6] is: after filgotinib 100 mg twice daily, study 1, arithmetic mean (coefficient of variation).
Setting [7] is: after filgotinib 150 mg once daily, study 2, arithmetic mean (coefficient of variation).
[8] abbreviates: after filgotinib 200 mg once daily, study 1, arithmetic mean (coefficient of variation).
Setting [9] is: after filgotinib 300 mg once daily, study 2, arithmetic mean (coefficient of variation).

`CC[C@@H]1CN(C(=O)NCC(F)(F)F)C[C@@H]1c1cnc2cnc3[nH]ccc3n12` [ABT‐494]: in series [1], the “effect on natural killer (NK) cells” value was “decreased”. For the same compound, the effect on hemoglobin entry in series [1] (middle and higher doses, within 4 weeks) is recorded as “decline in hemoglobin”.
As to `Nc1nc2cccc(-c3ccc(CN4CCS(=O)(=O)CC4)cc3)n2n1` [major metabolite], the “dose proportionality of PK” value in series [2] (30–300 mg range) is reported as “essentially dose proportional”. Also, the “AUCtau of major metabolite, steady state” value in series [2] (setting [4]) was 11.2 (52.2) μg.hour/ml; in series [2] (setting [5]), 26.0 µg·h/mL; in series [2] (setting [6]) it was 33.1 (26.3) μg.hour/ml; in series [2] (setting [7]) it was 75.9 (31.0) μg.hour/ml; in series [2] (setting [8]), 71.8 (31.3) μg.hour/ml; in series [2] (setting [9]) it was 93.9 (20.4) μg.hour/ml. Further, the “Cmax of major metabolite, steady state” value in series [2] (setting [4]) was 0.582 (48.5) μg/ml; in series [2] (setting [5]), 1.46 µg/mL; in series [2] (setting [6]), 3.18 (25.0) μg/ml; in series [2] (setting [7]), 3.79 (26.5) μg/ml; in series [2] (setting [8]), 3.77 (23.6) μg/ml; in series [2] (setting [9]), 4.62 (9.98) μg/ml. For the same compound, the “Tmax of major metabolite, steady state” value in series [2] (after filgotinib 30 mg once daily, study 2) was 5 (1–8) hours; in series [2] (after filgotinib 75 mg once daily, study 2), 5.5 (3–8) hours; in series [2] (after filgotinib 100 mg twice daily, study 1), 2 (0–5) hours; in series [2] (after filgotinib 150 mg once daily, study 2) it was 3 (2–5) hours; in series [2] (after filgotinib 200 mg once daily, study 1), 3 (1–5) hours; in series [2] (after filgotinib 300 mg once daily, study 2) it was 3 (3–8) hours. In addition, the “time of dosing to attain steady state” value in series [2] (in vivo) is on record as at most 4 days. The “exposure to major metabolite, higher than exposure to parent filgotinib” value in series [2] (steady state, 75–300 mg dose range) was found to be 13 fold. In addition, the “half‐life” value in series [3] was about 24 h. In addition, in series [3] (in humans), the “overall exposure of metabolite, higher than that of filgotinib” value was about 15 fold. In addition, the “JAK‐1 inhibition potency of metabolite, lower than filgotinib” value in the series on JAK‐1 is reported as about 10 fold.
